Source: PubChem (The Scripps Research Institute Molecular Screening Center)
OX1R antag-1 = human HCRTR1 antagonism; O43613; CHO/OX1R cells, Fluo-8 calcium fluorescence, orexin A; inhibition, % at 5 µM; 330,000 tested, 0.43% active; AID 434989;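 active = inhibition above its plate's threshold, mean inhibition of all tested compounds on the plate plus 3 SD, cut at about 37% in these data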;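 note: 0% = orexin A challenge wells and 100% = SB-334867-A antagonist wells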
Target sequence (O43613 whole entry, looked up): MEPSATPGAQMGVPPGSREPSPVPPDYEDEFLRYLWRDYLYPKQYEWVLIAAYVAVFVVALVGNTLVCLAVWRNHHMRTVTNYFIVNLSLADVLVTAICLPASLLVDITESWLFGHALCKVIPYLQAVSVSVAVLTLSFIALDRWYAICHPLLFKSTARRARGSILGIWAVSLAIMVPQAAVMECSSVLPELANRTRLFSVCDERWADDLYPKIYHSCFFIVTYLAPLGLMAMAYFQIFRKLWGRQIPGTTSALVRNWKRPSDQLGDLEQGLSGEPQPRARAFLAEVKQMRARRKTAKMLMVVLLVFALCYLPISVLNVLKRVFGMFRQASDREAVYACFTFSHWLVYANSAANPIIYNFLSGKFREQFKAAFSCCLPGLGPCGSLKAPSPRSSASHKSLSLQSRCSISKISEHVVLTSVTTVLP
GPR7 antagonist = blocks human GPR7 receptor signaling; P48145; GPR7-expressing cells, fluorescence antagonist assay; inhibition, % at 4.4 µM; 290,000 tested, 1.1% active; in the data active = inhibition above about 16%, passing the limit was not always enough;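 note: cells stimulated with the agonist NPW; 0% = agonist with vehicle and 100% = vehicle without agonist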
GalR3 antagonist = human GalR3 antagonism | 360,000 tested, 0.44% active | HEK293 GalR3-CNG cAMP membrane potential fluorescence; galR3 body fused to GalR1 C-terminus | AID 651719 | inhibition, % at 3 µM;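 active = inhibition above the screen-wide average plus 3 SD, cut at about 13% in these data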;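 note: forskolin and galanin both at EC90 stimulate the cells; cAMP rise reported by CNG channel membrane potential dye signal; 0% = forskolin plus galanin with DMSO and 100% = forskolin alone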
Target sequence (O60755 1-299 limits assumed): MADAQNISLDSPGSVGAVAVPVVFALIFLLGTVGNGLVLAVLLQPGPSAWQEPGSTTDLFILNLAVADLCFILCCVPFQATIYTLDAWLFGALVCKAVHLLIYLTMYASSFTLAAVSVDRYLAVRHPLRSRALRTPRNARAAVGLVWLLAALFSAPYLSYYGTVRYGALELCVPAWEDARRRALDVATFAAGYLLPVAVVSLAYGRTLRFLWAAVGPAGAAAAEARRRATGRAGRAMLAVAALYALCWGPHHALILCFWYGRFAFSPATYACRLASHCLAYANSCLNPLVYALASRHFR
CHO parental Ca = signal in parental CHO cells, OX1R antagonist counter-screen; parental CHO-K1, ATP-induced calcium, Fluo-8 fluorescence; inhibition, % at 5.6 µM; 330,000 tested, 0.63% active;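 active = inhibition above that plate's mean sample inhibition plus 3 SD, cut at about 26% in these data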;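 note: 0% = ATP-challenged DMSO wells and 100% = DMSO wells without ATP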
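Test system: untransfected parental CHO cell line; also added: ATP stimulus; dosing: 5.6 µM, single dose; signal: calcium-sensitive Fluo-8 fluorescence; measure: percent inhibition of ATP-evoked calcium rise, normalized to controls; benchmarks: low control ATP plus DMSO, high control DMSO only; replication: one well per compound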
OX1R antag-2 = blocks the human orexin 1 receptor. O43613. OX1R-expressing cells, FRET antagonist read-out. inhibition, % at 6.6 µM. 330,000 tested, 1.8% active. AID 485270; in the data active = inhibition mostly above about 38%, no sharp cut-off; inactive = mostly below about 40%;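 note: 0% = agonist challenge alone and 100% = reference antagonist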
GalR3 antag conf = GalR3 (human) antagonism, confirmation. shares compounds with GalR3 antagonist. HEK293 GalR3 CNG cAMP biosensor, membrane potential fluorescence; galR3 fused to GalR1 carboxy tail; challenged with forskolin and galanin at EC90. inhibition, % at 3 µM. 1,600 tested, 59% active;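 active = inhibition above the primary screen's cutoff, the mean inhibition of all screened compounds plus 3 SD, cut at about 13% in these data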;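 note: 0% = forskolin plus galanin and 100% = forskolin alone with DMSO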
HEK-CNG parental = acts as nonspecific agonist in parental HEK-CNG cells. shares compounds with GalR3 antagonist. HEK293-CNG parental cells, cAMP membrane potential fluorescence; normalised: DMSO wells 0%, forskolin wells 100%. activation, % at 3 µM. 1,600 tested, 10% active. AID 652268; in the data active = activation above about 1.3%
The depositor's hits bear a star; x = not tested or not shown. Hits are enriched below; roughly 3.1% of the tested compounds scored in any of these assays.

SMILES	OX1R antag-1	GPR7 antagonist	GalR3 antagonist	CHO parental Ca	OX1R antag-2	GalR3 antag conf	HEK-CNG parental
Cc1ccc(C)n1-c1ccc(-c2ccnc(N)n2)cc1	x	-6.5	3.3	x	x	x	x
COc1ccc(/C=C/C(=O)c2cc3cccc(OC)c3oc2=O)cc1	-0.3	-6.4	23.8*	-8.4	0.6	9.2	0.4
Cc1ccc(S(=O)(=O)n2ccc3c2CCCC3=O)cc1	-14.2	-2.6	-9.0	-14.9	-0.8	x	x
COc1cccc(OCCn2cc(C(C)=O)c3ccccc32)c1	1.5	20.8	26.8*	32.1*	19.7	20.8*	0.2
Cc1ccc(S(=O)(=O)N2CCN(C)CC2)cc1-c1nnc2c3ccccc3c(C)nn12	-56.2	-15.3	39.7*	-24.1	23.5	49.0*	0.6
CC(=O)Nc1ccc(OCC(=O)Nc2ccc(Cl)c(S(=O)(=O)N3CCOCC3)c2)cc1	54.0*	x	31.1*	29.0*	18.6	91.8*	-0.5
CCCCn1c(=O)[nH]c(=O)c2c1nc(Cn1ncc(Cl)c(Cl)c1=O)n2CCC	-33.9	-8.9	23.3*	-31.2	13.6	19.8*	0.5
CCOC(=O)c1csc(-c2ccc(OC)c(OC)c2)n1	-23.2	-9.9	2.8	-4.5	17.5	x	x
Cc1nnc(Sc2cc(NCCCO)c([N+](=O)[O-])c3nonc23)s1	x	15.7	20.7*	x	x	5.2	0.1
CCC1CCCCN1CCCNC(=O)CN1C(=O)COc2ccccc21 (centres undefined)	-6.6	6.1	-1.9	13.9	5.2	x	x
COCC1CCCN(C(=O)c2cc(COc3ccc4ncccc4c3)on2)C1 (centres undefined)	17.9	11.3	100.0*	54.1*	27.4	125.2*	-0.4
CCOCCCNC(=O)C1CCC(CNS(=O)(=O)c2ccc(OC)cc2)CC1 (centres undefined)	5.7	-11.2	13.6*	-5.2	3.0	41.5*	1.9*
O=C(COC(=O)c1ccc([N+](=O)[O-])s1)NC(c1ccccc1)c1ccccc1	-28.2	-11.8	21.8*	-20.4	48.7	-0.5	0.1
CN(C)C(=O)c1ccc(NC(=O)c2cccc(S(=O)(=O)N3CCN(Cc4ccccc4)CC3)c2)cc1	x	x	-7.7	x	x	x	x
CC1CCN(C(=O)/C(=C\c2cccs2)NC(=O)c2ccccc2)CC1	-18.3	-15.2	18.7*	-12.7	25.2	7.8	0.3
COc1ccc(C(C(=O)NC2CCCC2)N(Cc2cccs2)C(=O)c2ccn[nH]2)cc1OC (centres undefined)	-19.6	-4.6	-7.0	8.7	23.1	x	x
c1csc(CNc2ncnc3sccc23)c1	23.2	8.1	60.7*	8.2	33.1	87.9*	0.4
COC(=O)c1ccccc1NC(=O)CSc1nc2cccnc2n1C	-10.9	3.9	-2.0	-23.7	60.0	x	x
Cc1ccc(CSc2nnc(-c3ccc4c(c3)OCO4)o2)cc1	-24.2	-8.7	-1.0	2.6	-4.5	x	x
Cc1ccc(S(=O)(=O)n2nc(C)c(C#N)c2N)cc1	4.5	-3.3	-3.2	-18.0	16.9	x	x
COc1ccc(C(=O)C(CN2CCOCC2)c2ccccc2)cc1F (centres undefined)	x	35.1*	27.7*	x	x	1.4	0.1
COc1cc(OC)cc(-c2c(C#Cc3ccsc3)c3cc(-c4ccc(C(N)=O)cc4)ccc3n2C)c1	-6.8	x	x	-21.1	9.8	4.3	0.1
CCOC(=O)C1(Cc2ccccc2C(F)(F)F)CCN(C(=O)c2cc(C(C)=O)n[nH]2)CC1	-42.6	-8.4	-3.2	-20.8	7.6	x	x
Cc1ccc(CSc2nnc(-c3ccncc3)o2)c(C)c1	-11.8	5.2	3.4	-4.8	20.4	x	x
COc1cc(-c2nn3c(C4CCCCC4)nnc3s2)cc(OC)c1OC	-16.8	-12.1	17.8*	-10.4	13.5	7.6	0.1
SMILES	OX1R antag-1	GPR7 antagonist	GalR3 antagonist	CHO parental Ca	OX1R antag-2	GalR3 antag conf	HEK-CNG parental
Cc1ccc(C2(c3ccc(C)cc3)CC2C(=O)Nc2ccc([N+](=O)[O-])cc2O)cc1 (centres undefined)	33.0	16.0	60.9*	14.4	21.7	21.5*	-1.7
COC(=O)c1sc(N2C(=O)C(O)=C(C(=O)c3ccc(C)o3)C2c2ccc(OC)c(OC)c2)nc1C (centres undefined)	x	-23.1	35.6*	x	x	6.6	-0.4
COc1ccc(CCNc2ccc(N3C(=O)CC(C)C3=O)cc2[N+](=O)[O-])cc1OC (centres undefined)	27.8	-5.2	59.0*	54.5*	58.6	103.6*	-0.6
O=C(COC(=O)/C=C/c1cccc(Cl)c1)Nc1ccc2[nH]c(=O)[nH]c2c1	-16.8	x	35.5*	5.1	10.7	44.2*	6.9*
CCc1ccc(OC)c(S(=O)(=O)Nc2ccc(Cc3ccncc3)cc2)c1	-2.6	3.9	45.8*	48.3*	41.6	7.7	-0.5
COc1cc(NCc2ccccc2O)c2ncccc2c1	x	-15.0	-2.5	x	x	x	x
CCNC(=O)c1cc2c(=O)n3cccc(C)c3nc2n(CCc2ccccc2)c1=N	-16.6	-0.4	0.1	-1.9	69.6	x	x
COC1OC2COC(c3ccccc3)OC2C(=O)C1NC(=O)c1ccccc1 (centres undefined)	x	x	-1.2	x	x	x	x
O=C(COC(=O)C1(c2ccc(Cl)cc2)CCCC1)NC1CCS(=O)(=O)C1 (centres undefined)	-9.4	8.9	-7.0	7.4	11.5	x	x
O=C(Nc1ccc2c(c1)OCCO2)c1ccc(Cl)c(S(=O)(=O)N2CCOCC2)c1	-28.3	-13.0	-7.1	-31.3	9.4	x	x
COc1ccccc1CNC(=O)c1cnn2c(C(F)F)cc(C)nc12	-20.9	-10.8	22.9*	-12.4	34.3	34.5*	0.3
COc1cccc(COc2cc3ccccc3nc2C)c1	5.0	18.0	92.3*	14.8	33.0	102.6*	0.3
Cc1cc(Br)c(OCc2ccc(C(=O)N/N=C3\CC4CC=CC34)cc2)c(Br)c1 (centres undefined)	2.5	-11.3	27.3*	-9.7	13.7	45.7*	0.2
CN(Cc1ccc2c(c1)CCCN2C)C(=O)[C@H]1O[C@@H](n2cnc3c(N)ncnc32)[C@H](O)[C@@H]1O	x	x	41.6*	x	x	85.3*	0.0
C[C@@H]1ON(C)[C@H]2C[C@H]3c4[nH]c5c(-c6cc(Cl)cc(Cl)c6)cccc5c4CCN3C(=O)[C@@H]12	x	x	-5.1	x	x	x	x
COCCCn1c(-c2ccc(OC)cc2)nc2c1c(=O)[nH]c(=O)n2Cc1ccccc1	-20.4	-5.2	13.7*	-15.6	12.2	12.5	0.2
NS(=O)(=O)c1ccc(CNC(=O)c2csc3c2CCCC3)cc1	-26.2	-3.9	27.1*	-19.6	12.5	12.7*	0.1
O=C1Nc2ccc(Br)cc2/C1=C/C(=O)c1ccccc1	x	x	-3.1	x	x	x	x
CC1CCN(S(=O)(=O)c2ccc([N+](=O)[O-])cc2)CC1	-12.6	-6.2	-8.6	0.6	29.6	x	x
